From publication PMC7740640 (Xenobiotica; the fate of foreign compounds in biological …, 2020)
Where “and” joins values, the source holds several entries; their conditions need not be identical. Identical values can stand only once.

Assays:
Type in all cases: in vitro ADME
CYP2C9 = CYP2C9 (Homo sapiens, UniProt P11712); assay: C152 metabolism; conditions: for Specific rate: CYP2C9
How it was run: (§1)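 Human P450s in Supersomes that co-express human CPR and cytochrome b5. Reaction in 0.1 M Na-HEPES pH 7.4 with 60 mM KCl, stirred at 30 °C. C152 0.1–30 μM added from acetone stock; 200 μM NADPH starts it. Fluorescence rise read at 500 nm (isosbestic, mono-demethylation step). Rate is the linear slope over 3–5 min, scaled by the C151–C152 fluorescence difference. Michaelis–Menten or Hill fit, Vmax per P450, 2–6 runs; rate at 30 μM computed from fit.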

CYP3A4 [1] = molecular target: T1, CYP3A4 (Homo sapiens, UniProt P08684); assay: C152 metabolism; conditions: for Specific rate: CYP3A4
T1 sequence (P08684 2-503 limits assumed): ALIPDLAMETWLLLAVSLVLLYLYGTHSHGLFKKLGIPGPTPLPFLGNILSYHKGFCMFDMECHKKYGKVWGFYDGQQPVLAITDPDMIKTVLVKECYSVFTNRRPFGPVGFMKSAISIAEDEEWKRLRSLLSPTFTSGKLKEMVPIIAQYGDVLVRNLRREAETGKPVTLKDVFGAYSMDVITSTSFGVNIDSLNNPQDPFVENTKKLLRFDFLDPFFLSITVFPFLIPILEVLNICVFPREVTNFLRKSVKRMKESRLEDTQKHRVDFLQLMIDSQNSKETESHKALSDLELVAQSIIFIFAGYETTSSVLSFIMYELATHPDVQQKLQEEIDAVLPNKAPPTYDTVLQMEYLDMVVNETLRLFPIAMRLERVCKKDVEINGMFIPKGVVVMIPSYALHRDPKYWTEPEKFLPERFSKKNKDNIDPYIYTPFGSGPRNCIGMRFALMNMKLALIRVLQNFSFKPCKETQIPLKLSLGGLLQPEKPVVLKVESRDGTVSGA
How it was run: as §1

CYP3A5 [2] = molecular target: T2, CYP3A5 (Homo sapiens, UniProt P20815); assay: C152 metabolism; conditions: for Specific rate: CYP3A5
T2 sequence (P20815 whole entry): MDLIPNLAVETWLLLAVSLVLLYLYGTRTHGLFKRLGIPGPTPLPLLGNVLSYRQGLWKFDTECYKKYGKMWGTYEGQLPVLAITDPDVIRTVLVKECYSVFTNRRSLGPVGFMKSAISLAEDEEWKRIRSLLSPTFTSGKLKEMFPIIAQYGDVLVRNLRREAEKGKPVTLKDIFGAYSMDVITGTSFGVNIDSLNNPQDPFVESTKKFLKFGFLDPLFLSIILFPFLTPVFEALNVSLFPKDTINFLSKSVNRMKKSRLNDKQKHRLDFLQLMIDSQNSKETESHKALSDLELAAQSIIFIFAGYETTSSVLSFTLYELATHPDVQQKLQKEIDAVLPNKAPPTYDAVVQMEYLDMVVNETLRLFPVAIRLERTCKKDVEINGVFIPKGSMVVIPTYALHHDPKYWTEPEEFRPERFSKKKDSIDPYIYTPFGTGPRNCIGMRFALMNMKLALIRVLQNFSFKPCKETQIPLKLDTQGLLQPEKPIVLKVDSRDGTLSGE
How it was run: as §1

CYP2B6 = molecular target: T3, CYP2B6 (Homo sapiens, UniProt P20813); assay: Formation of C151 from C152; conditions: SS(2B6)
T3 sequence (P20813 1-491): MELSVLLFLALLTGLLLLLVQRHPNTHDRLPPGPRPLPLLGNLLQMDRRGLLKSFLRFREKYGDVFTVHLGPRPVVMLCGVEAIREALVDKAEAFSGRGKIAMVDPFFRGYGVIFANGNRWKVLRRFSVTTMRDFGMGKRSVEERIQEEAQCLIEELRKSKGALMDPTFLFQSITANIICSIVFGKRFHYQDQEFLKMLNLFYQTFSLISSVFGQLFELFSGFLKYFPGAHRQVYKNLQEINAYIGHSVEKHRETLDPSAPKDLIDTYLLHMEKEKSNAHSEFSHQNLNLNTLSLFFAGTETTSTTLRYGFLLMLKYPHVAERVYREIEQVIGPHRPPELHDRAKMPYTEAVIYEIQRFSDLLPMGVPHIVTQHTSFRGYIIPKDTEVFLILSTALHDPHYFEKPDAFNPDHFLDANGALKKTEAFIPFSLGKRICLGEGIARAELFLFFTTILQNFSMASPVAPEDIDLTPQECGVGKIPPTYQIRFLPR
How it was run: (§2)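 Probes hold 5–20 pmol P450 in 0.1 M Na-HEPES pH 7.4 with 60 mM KCl. C152 added from 0.5 or 4 mM acetone stock; reaction started with 500 μM NADPH (final), run 5 min at 30 °C with shaking. Quenched with isopropanol containing phenacetin internal standard, then centrifuged. C151 quantified by reverse-phase LC with ESI-positive MRM MS/MS (m/z 230.16→157.2). Michaelis–Menten or Hill fit; normalized per P450 (Supersomes) or CPR (HLM).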

CYP2C19 [3] = molecular target: T4, CYP2C19 (Homo sapiens, UniProt P33261); assay: Formation of C151 from C152; conditions: SS(2C19)
T4 sequence (P33261 whole entry): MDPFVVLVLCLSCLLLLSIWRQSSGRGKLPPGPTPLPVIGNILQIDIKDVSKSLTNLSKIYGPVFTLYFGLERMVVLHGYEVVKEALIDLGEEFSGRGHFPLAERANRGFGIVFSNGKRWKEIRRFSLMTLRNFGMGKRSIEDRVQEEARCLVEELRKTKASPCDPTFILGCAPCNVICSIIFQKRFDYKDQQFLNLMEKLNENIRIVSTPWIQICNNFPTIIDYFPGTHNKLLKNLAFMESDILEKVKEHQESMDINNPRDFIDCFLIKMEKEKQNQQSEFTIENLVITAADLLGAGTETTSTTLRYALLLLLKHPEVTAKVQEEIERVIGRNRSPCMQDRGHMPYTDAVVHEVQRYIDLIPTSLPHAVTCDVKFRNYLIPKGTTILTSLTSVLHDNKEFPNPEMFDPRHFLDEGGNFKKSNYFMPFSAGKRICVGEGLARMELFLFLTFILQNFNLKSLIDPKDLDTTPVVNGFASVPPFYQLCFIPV
How it was run: as §2

CYP3A4 [4] = molecular target: T1, CYP3A4; assay: Formation of C151 from C152; conditions: SS(3A4)
How it was run: as §2

[5] = tested on: human liver microsomes (HLM); assay: Formation of C151 from C152
How it was run: as §2

CYP2C8 = molecular target: T5, CYP2C8 (Homo sapiens, UniProt P10632); assay: Projected involvement in C152 metabolism in HLM
T5 sequence (P10632 1-490): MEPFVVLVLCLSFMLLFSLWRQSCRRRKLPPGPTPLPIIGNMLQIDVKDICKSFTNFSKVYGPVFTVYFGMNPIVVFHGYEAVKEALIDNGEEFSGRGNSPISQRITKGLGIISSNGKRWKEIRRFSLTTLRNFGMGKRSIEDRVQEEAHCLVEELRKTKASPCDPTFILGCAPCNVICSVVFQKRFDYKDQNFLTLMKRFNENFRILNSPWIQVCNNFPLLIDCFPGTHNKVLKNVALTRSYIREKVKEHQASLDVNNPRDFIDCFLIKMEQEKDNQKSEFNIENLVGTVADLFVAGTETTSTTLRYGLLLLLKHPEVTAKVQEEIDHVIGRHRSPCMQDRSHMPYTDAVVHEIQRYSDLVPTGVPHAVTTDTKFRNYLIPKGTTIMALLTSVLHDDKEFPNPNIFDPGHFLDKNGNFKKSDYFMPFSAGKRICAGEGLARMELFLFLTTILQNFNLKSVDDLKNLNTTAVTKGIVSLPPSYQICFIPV

CYP2C19 [6] = molecular target: T4, CYP2C19; assay: Projected involvement in C152 metabolism in HLM
How it was run: (§3)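 Calculated values, no new incubations. Each of seven C152-metabolizing P450s has a fractional content in the pooled HLM P450 pool (LC-MS/MS MRM). That fraction is multiplied by its Supersome Vmax (saturation) or by its rate at 30 μM C152 from Hill or Michaelis–Menten parameters. Expected participation (% TNR) is each normalized rate divided by the sum of all seven.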

CYP3A4 [7] = molecular target: T1, CYP3A4; assay: Projected involvement in C152 metabolism in HLM
How it was run: as §3

CYP3A5 [8] = molecular target: T2, CYP3A5; assay: Projected involvement in C152 metabolism in HLM
How it was run: as §3

[9] = at 30 μM C152, calculated from fit parameters
[10] = at saturation (Vmax in Supersomes)
[11] = C151 formed over total C152 metabolized
[12] = mol C151 formed per mol P450 per min
[13] = read-out: KM or S50 (Formation of C151, LC-MS), Michaelis-Menten fit
[14] = at saturation of all P450 species
[15] = at saturation of all P450 species, % TNR

CYP2C9, sequence (P11712 whole entry): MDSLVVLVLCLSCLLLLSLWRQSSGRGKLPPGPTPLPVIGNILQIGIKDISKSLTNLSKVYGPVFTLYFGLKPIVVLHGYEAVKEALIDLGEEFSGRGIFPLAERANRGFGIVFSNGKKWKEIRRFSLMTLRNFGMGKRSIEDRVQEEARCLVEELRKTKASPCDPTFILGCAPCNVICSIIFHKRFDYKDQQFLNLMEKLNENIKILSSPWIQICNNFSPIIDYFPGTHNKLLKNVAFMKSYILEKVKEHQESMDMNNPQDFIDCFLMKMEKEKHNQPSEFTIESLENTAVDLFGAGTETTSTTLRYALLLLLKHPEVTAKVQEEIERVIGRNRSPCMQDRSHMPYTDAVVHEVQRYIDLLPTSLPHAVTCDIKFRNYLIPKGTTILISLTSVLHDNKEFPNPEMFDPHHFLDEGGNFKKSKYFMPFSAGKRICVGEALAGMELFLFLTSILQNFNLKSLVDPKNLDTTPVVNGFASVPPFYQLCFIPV

SMILES: CN(C)c1ccc2c(C(F)(F)F)cc(=O)oc2c1 [C152, 7-Dimethylamino-4-trifluromethylcoumarin]
- Specific rate (CYP2C9; [9]): 2.0 min⁻¹
- Specific rate (CYP2C9; [10]): 3.9 min⁻¹
- Vmax (C152 metabolism, fluorimetric assay) (CYP2C9; SS(2C9), mol C152 per mol P450 per min): 3.9 ± 1.2 min⁻¹
- Km (CYP2C9; read-out: KM or S50 (C152 metabolism, fluorimetric assay), SS(2C9), Michaelis-Menten fit, 30 °C, pH 7.4): 29 ± 8 µM
- Specific rate (CYP3A4 [1]; [9]): 16.5 min⁻¹
- Specific rate (CYP3A4 [1]; [10]): 17.3 min⁻¹
- N, Hill coefficient (C152 metabolism, fluorimetric assay) (CYP3A4 [1]; SS(3A4)): 1.6±0.2
- Vmax (C152 metabolism, fluorimetric assay) (CYP3A4 [1]; SS(3A4), mol C152 per mol P450 per min): 17 ± 3 min⁻¹
- Fraction of C151 formed, Fluorimetry (CYP3A4 [1]; SS(3A4), scanning fluorimetry with PCA): 2.5±0.3%
- Km (CYP3A4 [1]; read-out: KM or S50 (C152 metabolism, fluorimetric assay), SS(3A4), Hill fit (S50), 30 °C, pH 7.4): 4.5 ± 1.2 µM
- Specific rate (CYP3A5 [2]; [9]): 9.5 min⁻¹
- Specific rate (CYP3A5 [2]; [10]): 15.3 min⁻¹
- Vmax (C152 metabolism, fluorimetric assay) (CYP3A5 [2]; SS(3A5), mol C152 per mol P450 per min): 15 ± 4 min⁻¹
- Km (CYP3A5 [2]; read-out: KM or S50 (C152 metabolism, fluorimetric assay), SS(3A5), Michaelis-Menten fit, 30 °C, pH 7.4): 19 ± 9 µM
- Fraction of C151 formed, LC-MS (CYP2B6; [11]): 4% and 4.0±0.8%
- Vmax (Formation of C151, LC-MS) (CYP2B6; [12]): 1.8 ± 0.4 min⁻¹
- Km (CYP2B6; [13]): 1 ± 0.4 µM
- Fraction of C151 formed, LC-MS (CYP2C19 [3]; [11]): 5.6±0.4%
- Vmax (Formation of C151, LC-MS) (CYP2C19 [3]; [12]): 0.43 ± 0.03 min⁻¹
- Km (CYP2C19 [3]; [13]): 6.7 ± 1.5 µM
- N, Hill coefficient (Formation of C151, LC-MS) (CYP3A4 [4]): 1.4±0.4
- Fraction of C151 formed, LC-MS (CYP3A4 [4]; [11]): 5.4±2.4%
- Vmax (Formation of C151, LC-MS) (CYP3A4 [4]; [12]): 0.94 ± 0.41 min⁻¹
- Km (CYP3A4 [4]; read-out: KM or S50 (Formation of C151, LC-MS), Hill fit (S50)): 6.4 ± 1.1 µM
- Vmax (Formation of C151, LC-MS) ([5]; mol C151 formed, normalized per CPR): 1.3 ± 0.2 min⁻¹
- Km [5, 13]: 3 ± 0.5 µM
- Normalized rate (CYP2C8; at 30 μM C152): 0.020 min⁻¹
- Expected participation (CYP2C8; at 30 μM C152, % TNR): 0.16%
- Normalized rate (CYP2C8; [14]): 0.022 min⁻¹
- Expected participation (CYP2C8; [15]): 0.17%
- Normalized rate (CYP2C19 [6]; at 30 μM C152): 0.026 min⁻¹
- Expected participation (CYP2C19 [6]; at 30 μM C152, % TNR): 0.2% and 0.22%
- Normalized rate (CYP2C19 [6]; [14]): 0.031 min⁻¹
- Expected participation (CYP2C19 [6]; [15]): 0.24%
- Normalized rate (CYP3A4 [7]; at 30 μM C152): 10.3 min⁻¹
- Expected participation (CYP3A4 [7]; at 30 μM C152, % TNR): 84% and 84.75%
- Normalized rate (CYP3A4 [7]; [14]): 10.8 min⁻¹
- Normalized rate (CYP3A5 [8]; at 30 μM C152): 0.074 min⁻¹
- Expected participation (CYP3A5 [8]; at 30 μM C152, % TNR): 0.61%
- Normalized rate (CYP3A5 [8]; [14]): 0.120 min⁻¹
- Expected participation (CYP3A5 [8]; [15]): 0.91%
